Assay outcomes as filed in PubChem.
A selection: hits, their analogues and other compounds. The true share with any hit is near 1.3%.
GSK3A inh: human GSK-3 alpha kinase inhibition; 320,000 tested, 0.1% active; ADP-Glo luminescence, 60 min; inhibition, % at 10 µM; AID 2650; P49840;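 active = more than half of replicates show inhibition above 20%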;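 also: GST-tagged GSK-3 alpha with peptide substrate and 25 µM ATP; 0% = DMSO neutral wells and 100% = GW8510 positive control wells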
TAG inh: reduces triacylglycerol accumulation in H9c2 cells. Nile Red lipid (TAG) fluorescence; cells loaded with 200 µM oleic acid. 230,000 tested, 0.66% active. inhibition, % at 12.5 µM;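 active = pattern-corrected inhibition of lipid staining of at least 50% with the nuclear-stain viability signal not falling by more than 50%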;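 also: 0% = DMSO wells and 100% = triacsin C control wells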
STK33 inh: inhibitors of human STK33 kinase; Q9BYT3; inhibition, % at 10 µM; 320,000 tested, 0.073% active; purified STK33, MBP phosphorylation, ADP-Glo luminescence; AID 2661;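 active = inhibition at or above 25%, using the most active replicate where run in duplicate; inactive = inhibition below 25%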
Target sequence (Q9BYT3 whole entry, looked up): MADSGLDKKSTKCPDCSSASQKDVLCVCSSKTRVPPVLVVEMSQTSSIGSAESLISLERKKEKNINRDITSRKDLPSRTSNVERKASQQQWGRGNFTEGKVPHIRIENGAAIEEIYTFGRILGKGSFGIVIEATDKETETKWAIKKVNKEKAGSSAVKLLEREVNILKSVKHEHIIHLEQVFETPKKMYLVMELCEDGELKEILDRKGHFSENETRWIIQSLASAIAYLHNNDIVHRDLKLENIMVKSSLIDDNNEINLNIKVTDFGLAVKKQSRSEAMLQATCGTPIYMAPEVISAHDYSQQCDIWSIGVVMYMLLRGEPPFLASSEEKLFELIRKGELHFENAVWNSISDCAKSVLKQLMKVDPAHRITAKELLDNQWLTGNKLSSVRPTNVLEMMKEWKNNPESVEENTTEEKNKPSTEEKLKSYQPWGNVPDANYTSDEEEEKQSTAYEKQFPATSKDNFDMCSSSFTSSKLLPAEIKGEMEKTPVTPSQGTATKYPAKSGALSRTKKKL
GSK3beta inhib: blocks human GSK3beta kinase activity. GST-GSK3beta kinase, ADP-Glo luminescence, 60 min; active compounds read low. activity score (negative = inhibition), % at 10 µM. 300,000 tested, 0.038% active. AID 2097;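 active = more than half of replicate wells score below -50%, meaning over 50% inhibition versus plate controls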;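 also: 0% = median DMSO wells and -100% = median GW8510 positive control wells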
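Assay system: GST-fused GSK3beta enzyme, cell-free / Medium: Tris pH 7.5 buffer with MgCl2, DTT, BSA, heparin / Also added: peptide substrate plus 25 µM ATP (final) / Compound: 10 µM single point / Timing: kinase reaction with compound 60 min at room temperature / Detection: ADP-Glo luminescence / Benchmarks: DMSO neutral wells and GW8510 at 20 µM as positive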
Lipid droplet: hepatic lipid droplet formation modulation; 240,000 tested, 0.4% active; inhibition, % at 6.5 µM; AML12 mouse hepatocytes, oleate lipid droplets, BODIPY imaging; AID 1656;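 active = lipid droplet intensity inhibited by at least 50%, with more than 500 cells counted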
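Material: mouse AML12 hepatocyte cell line, fixed after treatment; Timing: compound with oleate, overnight; Technique: high-content imaging of BODIPY-stained droplets and DAPI nuclei; Probe or stimulus: oleate, 100 µM final; Dosing: compound at 6.5 µM only.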
LANA-H2B inh: blocks KSHV LANA binding to histone H2A/H2B; Q9QR71; cell-free LANA-H2A/H2B peptide, fluorescence polarization; inhibition, % (no concentration beside the values); 320,000 tested, 0.6% active; in the data active = inhibition mostly above about 10%, no sharp cut-off; inactive = mostly below about 6.7%
* marks the source's active call; other numbers are inactive results; · = no result shown; + = active, no number.

SMILES	GSK3A inh	TAG inh	STK33 inh	GSK3beta inhib	Lipid droplet	LANA-H2B inh
CCc1ncc(/C=C2\C(=O)Nc3ccccc32)[nH]1	9	-4	49*	-3	·	4
C=C1C(=O)C=C[C@]2(C)C[C@@H]3OC(=O)[C@](C)(O)[C@H]3C[C@@H]12	-2	57*	3	-4	-23	10
CCC(C)NC(=O)NC(=O)CSc1nnc(-c2ccccc2F)n1C1CC1 (centres undefined)	-4	·	0	4	2	2
CCOc1ccc(CCNC(=O)COC(=O)c2nn(C)c(=O)c3ccccc23)cc1OCC	-2	20	-1	0	·	12*
Cc1ccc(S(=O)(=O)N2[C@@H](c3ccc(Cl)cc3)C(C(=O)O)=C[C@H]2C(C)(C)C)cc1	-1	-13	-2	·	·	+
COc1ccc(C2CC(c3ccccc3C)n3nc(N)nc3N2)cc1 (centres undefined)	·	7	-2	2	9	-6
CC1=CC2=NC(=O)/C(=C/c3coc4ccc(Cl)cc4c3=O)C(=N)N2O1	-1	-8	0	4	6	-16
COc1cc(CCCN2CCNC[C@@H]2C(C)O)cc(OC)c1OC (some centres undefined)	0	8	-2	0	·	-5
O=C(OCCNC(=O)c1cc2ccccc2oc1=O)c1cccnc1	0	8	0	1	·	50*
O=C(N/N=C\c1c[nH]c2ccccc12)c1ccc(O)cc1	3	·	2	-4	14	74*
CN(C)S(=O)(=O)c1ccc(C(=O)NCc2nc3ccccc3s2)cc1	-2	·	0	-1	0	15*
CCc1ccc(CNC(=O)CCC(=O)n2ncc3cc(C)ccc32)cc1	-1	10	-1	-4	3	4
COc1ccc(NC(=O)C2OCCc3ccccc32)c(OC)c1 (centres undefined)	4	0	0	2	2	0
c1ccc(NNC2=NCCCCC2)cc1	1	·	0	1	-1	2
O=C(Nc1cc(-c2ccccc2)cs1)c1ccco1	·	7	·	·	·	·
O=C(CS(=O)(=O)Cc1ccccc1)Nc1ccccn1	0	-4	0	1	2	9
COc1ccc2cc3cc(C(=O)Nc4ccccc4N4CCN(C)CC4)oc3nc2c1	5	53*	3	-1	·	-3
O=C(COC(=O)c1cncc(Br)c1)NC12CC3CC(CC(C3)C1)C2	1	-7	1	·	·	20*
O=C(C[C@H]1C[C@H](C(=O)N2CCOCC2)[C@@]2(CCC3CCCC3)c3[nH]c4cc(-c5ccco5)ccc4c3CCN2C1=O)NCCN1CCOCC1	·	21	·	·	·	·
CCOCCCNC(=O)N[C@@H](C)C(=O)OC	-1	·	1	0	·	2
Cc1nnc(NC(=O)C2CC(=O)N(c3ccc4c(c3)OCCO4)C2)s1 (centres undefined)	-1	3	-1	·	·	21*
CCOc1ccccc1NC(=O)C1C2C=CC(O2)C1C(=O)O (centres undefined)	·	6	0	1	26	-6
COc1ccc(Nc2nc(N)c([N+](=O)[O-])c(NCCO)n2)cc1	75*	13	21	-53*	-1	-1
CCn1c(O)c(/C=C2\C=NN=C2c2ccccc2)sc1=S	1	-2	0	5	-1	15*
Cn1c(=NC(=O)C2=NNC(=O)CC2)sc2ccccc21	0	4	2	0	26	15*
O=C(CCN1CCCCC1)N/N=C/c1ccc(Br)cc1	4	5	0	2	-5	2
Cc1cnc(NC(=O)C2CC(=O)N(c3ccc4c(c3)OCCO4)C2)s1 (centres undefined)	50*	10	-1	·	·	4
COc1cccc(-n2nc(C(=O)Nc3ccc4c(c3)OCO4)c3ccccc3c2=O)c1	-2	8	1	-4	1	0
